Reference: ChEMBL document CHEMBL4819122, “Novel 4-(piperazin-1-yl)quinolin-2(1H)-one bearing thiazoles with antiproliferative activity through VEGFR-2-TK inhibition” (Bioorg Med Chem, 2021)

Columns and labels:
Format in all cases: functional
Details in all cases: read-out: GI
T47D = experiment: Cytotoxicity against human T-47D assessed as growth inhibition at 10 uM by NCI protocol relative to control
In short: (§1)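 Run by the NCI under its standard protocol: one dose of 10 μM against a sixty-line panel from nine human tumour tissues. Result given as percent growth inhibition of treated cells relative to untreated cells.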

HT-29 = experiment: Cytotoxicity against human HT29 assessed as growth inhibition at 10 uM by NCI protocol relative to control
In short: (§2)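 Run by NCI as a single-dose screen at 10 μM across the sixty-cell-line panel, which covers nine human tumour tissue types. The read-out is percent growth inhibition of treated cells relative to untreated cells.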

786-0 = experiment: Cytotoxicity against human 786-0 assessed as growth inhibition at 10 uM by NCI protocol relative to control; in short: as §2
M14 = experiment: Cytotoxicity against human M14 assessed as growth inhibition at 10 uM by NCI protocol relative to control; in short: as §2
SNB-75 = experiment: Cytotoxicity against human SNB-75 assessed as growth inhibition at 10 uM by NCI protocol relative to control; in short: as §1
SK-OV-3 = experiment: Cytotoxicity against human SK-OV-3 assessed as growth inhibition at 10 uM by NCI protocol relative to control; in short: as §2
SF-295 = experiment: Cytotoxicity against human SF-295 assessed as growth inhibition at 10 uM by NCI protocol relative to control; in short: as §2
SF-539 = experiment: Cytotoxicity against human […] assessed as growth inhibition at 10 uM by NCI protocol relative to control; in short: as §2
UACC-257 = experiment: Cytotoxicity against human UACC-257 assessed as growth inhibition at 10 uM by NCI protocol relative to control; in short: as §1
SN12C = experiment: Cytotoxicity against human SN12C assessed as growth inhibition at 10 uM by NCI protocol relative to control; in short: as §1
LOX IMVI = experiment: Cytotoxicity against human LOX IMVI assessed as growth inhibition at 10 uM by NCI protocol relative to control; in short: as §2
MCF7 = experiment: Cytotoxicity against human MCF7 assessed as growth inhibition at 10 uM by NCI protocol relative to control; in short: as §2
Malme-3M = experiment: Cytotoxicity against human MALME-3M assessed as growth inhibition at 10 uM by NCI protocol relative to control; in short: as §2
SW-620 = experiment: Cytotoxicity against human SW-620 assessed as growth inhibition at 10 uM by NCI protocol relative to control; in short: as §1
SNB-19 = experiment: Cytotoxicity against human SNB-19 assessed as growth inhibition at 10 uM by NCI protocol relative to control; in short: as §1
NCI-H322M = experiment: Cytotoxicity against human NCI-H322M assessed as growth inhibition at 10 uM by NCI protocol relative to control; in short: as §2
BT-549 = experiment: Cytotoxicity against human BT-549 assessed as growth inhibition at 10 uM by NCI protocol relative to control; in short: as §2
OVCAR-4 = experiment: Cytotoxicity against human OVCAR-4 assessed as growth inhibition at 10 uM by NCI protocol relative to control; in short: as §2
HL-60 = experiment: Cytotoxicity against human HL60 assessed as growth inhibition at 10 uM by NCI protocol relative to control; in short: as §2
HOP-92 = experiment: Cytotoxicity against human HOP-92 assessed as growth inhibition at 10 uM by NCI protocol relative to control; in short: as §2
SR = experiment: Cytotoxicity against human SR assessed as growth inhibition at 10 uM by NCI protocol relative to control; in short: as §1
PC-3 = experiment: Cytotoxicity against human PC3 assessed as growth inhibition at 10 uM by NCI protocol relative to control; in short: as §2
EKVX = experiment: Cytotoxicity against human EKVX assessed as growth inhibition at 10 uM by NCI protocol relative to control; in short: as §2
U-251 = experiment: Cytotoxicity against human U251 assessed as growth inhibition at 10 uM by NCI protocol relative to control; in short: as §1
NCI-H460 = experiment: Cytotoxicity against human NCI-H460 assessed as growth inhibition at 10 uM by NCI protocol relative to control; in short: as §2
MDA-MB-231 = experiment: Cytotoxicity against human MDA-MB-231 assessed as growth inhibition at 10 uM by NCI protocol relative to control; in short: as §2

COc1ccc(-c2csc(NC(=O)CN3CCN(c4cc(=O)[nH]c5ccc(F)cc45)CC3)n2)cc1
inhibition of growth at 10 µM (T47D): 69.2% | inhibition of growth at 10 µM (HT-29): 22.1% | inhibition of growth at 10 µM (786-0): 19.3% | inhibition of growth at 10 µM (M14): 19.2% | inhibition of growth at 10 µM (SNB-75): 23.9% | inhibition of growth at 10 µM (SK-OV-3): 10.4% | inhibition of growth at 10 µM (SF-295): 17.5% | inhibition of growth at 10 µM (SF-539): 30.5% | inhibition of growth at 10 µM (UACC-257): 14.5% | inhibition of growth at 10 µM (SN12C): 29.1% | inhibition of growth at 10 µM (LOX IMVI): 20.8% | inhibition of growth at 10 µM (MCF7): 28.4% | inhibition of growth at 10 µM (Malme-3M): 33.6% | inhibition of growth at 10 µM (SW-620): 34.6% | inhibition of growth at 10 µM (SNB-19): 15.3% | inhibition of growth at 10 µM (NCI-H322M): 12.6% | inhibition of growth at 10 µM (BT-549): 18.6% | inhibition of growth at 10 µM (OVCAR-4): 25.1% | inhibition of growth at 10 µM (HL-60): 23.5% | inhibition of growth at 10 µM (HOP-92): 25.4% | inhibition of growth at 10 µM (SR): 34.7% | inhibition of growth at 10 µM (PC-3): 35.8% | inhibition of growth at 10 µM (EKVX): 24.9% | inhibition of growth at 10 µM (U-251): 30.3% | inhibition of growth at 10 µM (NCI-H460): 12.5% | inhibition of growth at 10 µM (MDA-MB-231): 24.5%
